The values below come from ChEMBL document CHEMBL1149502, “Conjugated indole-imidazole derivatives displaying cytotoxicity against multidrug resistant cancer cell lines” (Bioorg Med Chem Lett, 2006).

Type in all cases: functional, cell-based
Assay [1] has as its system HL-60. Briefly: Cytotoxicity against human HL60/TX1000 cell line by MTS assay. Summed up:
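HL-60/TX1000 is a subline isolated in vitro by subculturing HL-60 in rising Taxol concentrations. It overexpresses MDR1 mRNA and P-glycoprotein (Western blot, anti-P-gp immunofluorescence). Cells were grown in RPMI1640 with 10% FC, penicillin, streptomycin and L-glutamine, split every third day and set at 2· 10⁵ cells/mL the day before. Compound was a 1 mM DMSO stock diluted into medium, read by MTS.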
Background: Tetrazolium assays rely on reduction of a dye to a coloured formazan, in cell work by metabolically active cells.

In the next assay the test system is MES-SA/Dx5. The assay can be described thus: Cytotoxicity against human MES-SA/DX5 cell line by MTS assay. Summed up: (§1)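 Cells kept in RPMI1640 with 10% FC, 100 U/mL penicillin, streptomycin and […] L-glutamine. Split every third day and diluted to 2· 10⁵ cells/mL one day before testing, so exponentially growing cultures were used. Compound stock was 1 mM in DMSO, diluted straight into the medium to final concentrations. Viability was read by MTS.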

The next assay has as its system MDA-MB-435. The assay can be described thus: Cytotoxicity against human MDA435 cell line by MTS assay. Summed up: as §1
The test system of another assay is MES-SA. Briefly: Cytotoxicity against human MES-SA cell line by MTS assay. The gist of the method: as §1
The next assay relates to DU-145. The assay can be described thus: Cytotoxicity against human DU145 cell line by MTS assay. Summed up:
as §1

The test system of assay [2] is HL-60. The assay can be described thus: Cytotoxicity against human HL60 cell line by MTS assay. The gist of the method:
as §1

Another assay deals with P388. Briefly: Cytotoxicity against murine P388 cell line by MTS assay. The conditions noted are these: Mus musculus. Summed up: as §1

The structures appear in SMILES notation. pIC50: −log10 of the molar value.

For the molecule `CCNC(=O)c1c[nH]c(C(=O)c2cn(Cc3ccc(Cl)cc3)c3ccccc23)n1`, the pIC50 (commonly −log10 of the IC50, conventionally taken in molar units) in the assay on HL-60 [1] was 5.30. On the same count and under the same terms, then `O=C(O)c1c[nH]c(C(=O)c2cn(Cc3ccc(Cl)cc3)c3ccccc23)n1`, with 5.00. Same read-out and setting: then `O=C(c1cccnc1)c1c[nH]c(C(=O)c2cn(Cc3ccc(Cl)cc3)c3ccccc23)n1`, with 6.30. On to `O=C(c1nc2ccc[nH]c-2n1)c1cn(Cc2ccc(Cl)cc2)c2ccccc12`, for which, in the assay on HL-60 [1], the pIC50 is 5.00. On the same count and under the same terms, then `O=C(c1ncc[nH]1)c1cn(Cc2ccc(Cl)cc2)c2ccccc12`, with 5.00. Same read-out and setting: the result for `COC(=O)c1c[nH]c(C(=O)c2cn(Cc3ccc(Cl)cc3)c3ccccc23)n1` reads 6.30. With `CCC(=O)c1c[nH]c(C(=O)c2cn(Cc3ccc(Cl)cc3)c3ccccc23)n1`, the pIC50 in the assay on HL-60 [1] is 6.30.

As for `CC(=O)O[C@H]1C(=O)[C@@]2(C)[C@H]([C@H](OC(=O)c3ccccc3)[C@]3(O)C[C@H](OC(=O)[C@H](O)[C@@H](NC(=O)c4ccccc4)c4ccccc4)C(C)=C1C3(C)C)[C@]1(OC(C)=O)CO[C@@H]1C[C@@H]2O` [PACLITAXEL], the pIC50 in the assay with MES-SA/Dx5 is 5.30; in the assay with MDA-MB-435, 8.30; in the assay with MES-SA, 8.30. Turning to `Cn1c(C(=O)c2cn(Cc3ccc(Cl)cc3)c3ccccc23)nc2cnccc21`, the pIC50 in the assay on HL-60 [1] is 5.00.

The molecule `O=C(c1nc(-c2ccccn2)c[nH]1)c1cn(Cc2ccc(Cl)cc2)c2ccccc12` gave a pIC50 in the assay with HL-60 [1] of 6.30. On the same count and under the same terms, the result for `O=C(c1nc(CO)c[nH]1)c1cn(Cc2ccc(Cl)cc2)c2ccccc12` reads 5.30. As to `O=C(c1nc2cc[nH]cc-2n1)c1cn(Cc2ccc(Cl)cc2)c2ccccc12`, the pIC50 in the assay with MES-SA/Dx5, in the assay with HL-60 [1], in the assay with DU-145, with MDA-MB-435, in the assay on HL-60 [2] and with P388 was 7.30 throughout. In the assay with MES-SA, this molecule gave a pIC50 of 8.00.

In the assay on HL-60 [1], `O=C(c1nc(C(O)c2cccnc2)c[nH]1)c1cn(Cc2ccc(Cl)cc2)c2ccccc12` (stereo unspecified) gave a pIC50 of 5.00.
